Measurements taken from BindingDB's records for doi:10.1016/j.bmcl.2009.03.011 (Cytrx, 2009).

target: T1, Heat shock factor protein 1 (Homo sapiens, UniProt Q00613); assay: Transcriptional activation of HSF1 in heat shock stress-induced human HeLa cells assessed as granule formation treated 1 hr before heat shock challenge measured after 2 hrs by immunocytochemical staining
T1 sequence (Q00613 whole entry): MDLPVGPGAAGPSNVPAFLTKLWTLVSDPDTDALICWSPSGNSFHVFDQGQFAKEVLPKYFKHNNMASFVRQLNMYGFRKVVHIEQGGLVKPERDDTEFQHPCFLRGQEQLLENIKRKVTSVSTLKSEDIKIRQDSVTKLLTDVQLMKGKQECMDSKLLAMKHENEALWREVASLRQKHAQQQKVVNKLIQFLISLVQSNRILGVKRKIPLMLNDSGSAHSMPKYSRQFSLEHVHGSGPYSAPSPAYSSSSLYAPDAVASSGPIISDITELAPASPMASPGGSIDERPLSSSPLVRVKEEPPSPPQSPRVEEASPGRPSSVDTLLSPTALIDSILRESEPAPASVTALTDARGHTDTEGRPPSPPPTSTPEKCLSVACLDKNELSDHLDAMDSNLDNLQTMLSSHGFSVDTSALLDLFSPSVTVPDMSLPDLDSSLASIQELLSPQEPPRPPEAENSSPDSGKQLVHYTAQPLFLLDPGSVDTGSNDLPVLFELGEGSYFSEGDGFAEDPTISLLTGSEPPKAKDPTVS
Summary of the method: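 HeLa cells given compound 1 h, then heat shock at 41 °C for 2 h without recovery; HSF1 immunocytochemical staining, quantified by high-content imaging. Range 0.3–80 µM, twofold dilution, 200-fold overall.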

EC50 [µM]	SMILES
20.2	OC(CO/N=C(\Cl)c1nc2c(F)cccc2o1)CN1CCCCC1 (configuration not stated) [4-fluoro-N-(2-hydroxy-3-(piperidin-1-yl)propoxy)benzo[d]oxazole-2-carbimidoyl chloride]
42.9	CCS(=O)(=O)c1ccc2oc(/C(Cl)=N/OCC(O)CN3CCCCC3)nc2c1 (configuration not stated) [5-(ethylsulfonyl)-N-(2-hydroxy-3-(piperidin-1-yl)propoxy)benzo[d]oxazole-2-carbimidoyl chloride]
20.9	OC(CO/N=C(\Cl)c1nc2cc(Cl)ccc2o1)CN1CCCCC1 (configuration not stated) [5-chloro-N-(2-hydroxy-3-(piperidin-1-yl)propoxy)benzo[d]oxazole-2-carbimidoyl chloride]
51.3	OC(CO/N=C(\Cl)c1nc2cc(F)ccc2o1)CN1CCCCC1 (configuration not stated) [5-fluoro-N-(2-hydroxy-3-(piperidin-1-yl)propoxy)benzo[d]oxazole-2-carbimidoyl chloride]
41.6	CN(C)S(=O)(=O)c1ccc2nc(/C(Cl)=N/OCC(O)CN3CCCCC3)oc2c1 (configuration not stated) [6-(N,N-dimethylsulfamoyl)-N-(2-hydroxy-3-(piperidin-1-yl)propoxy)benzo[d]oxazole-2-carbimidoyl chloride]
22.9	OC(CO/N=C(\Cl)c1nc2ccc(Cl)cc2o1)CN1CCCCC1 (configuration not stated) [6-chloro-N-(2-hydroxy-3-(piperidin-1-yl)propoxy)benzo[d]oxazole-2-carbimidoyl chloride]
29.4	OC(CO/N=C(\Cl)c1nc2ccc(F)cc2o1)CN1CCCCC1 (configuration not stated) [6-fluoro-N-(2-hydroxy-3-(piperidin-1-yl)propoxy)benzo[d]oxazole-2-carbimidoyl chloride]
18.5	OC(CO/N=C(\Cl)c1nc2cccc(F)c2o1)CN1CCCCC1 (configuration not stated) [7-fluoro-N-(2-hydroxy-3-(piperidin-1-yl)propoxy)benzo[d]oxazole-2-carbimidoyl chloride]
24.1	CCCN(C[C@H](O)CO/N=C(\Cl)c1nc2ccccc2o1)C(C)C [(S)-N-(2-hydroxy-3-(isopropyl(propyl)amino)propoxy)benzo[d]oxazole-2-carbimidoyl chloride]
28.7	CC(C)N(CCO)CC(O)CO/N=C(\Cl)c1nc2ccccc2o1 (configuration not stated) [N-(2-hydroxy-3-((2-hydroxyethyl)(isopropyl)amino)propoxy)benzo[d]oxazole-2-carbimidoyl chloride]
41.6	Cc1ccc2oc(/C(Cl)=N/OCC(O)CN3CCCCC3)nc2c1 (configuration not stated) [N-(2-hydroxy-3-(piperidin-1-yl)propoxy)-5-methylbenzo[d]oxazole-2-carbimidoyl chloride]
31	Cc1ccc2nc(/C(Cl)=N/OCC(O)CN3CCCCC3)oc2c1 (configuration not stated) [N-(2-hydroxy-3-(piperidin-1-yl)propoxy)-6-methylbenzo[d]oxazole-2-carbimidoyl chloride]
41.7	OC(CO/N=C(\Cl)c1nc2ccccc2o1)CN1CCCCC1 (configuration not stated) [N-(2-hydroxy-3-(piperidin-1-yl)propoxy)benzo[d]oxazole-2-carbimidoyl chloride]
52.6	OC(CO/N=C(\Cl)c1nc2ccccc2s1)CN1CCCCC1 (configuration not stated) [N-(2-hydroxy-3-(piperidin-1-yl)propoxy)benzo[d]thiazole-2-carbimidoyl chloride]
12.1	OC(CO/N=C(\Cl)c1nc2c(ccc3ccccc32)o1)CN1CCCCC1 (configuration not stated) [N-(2-hydroxy-3-(piperidin-1-yl)propoxy)naphtho[1,2-d]oxazole-2-carbimidoyl chloride]
62.8	OC(CO/N=C(\Cl)c1nc2ccccc2s1)CN1CCCC1 (configuration not stated) [N-(2-hydroxy-3-(pyrrolidin-1-yl)propoxy)benzo[d]thiazole-2-carbimidoyl chloride]
32.4	CC1CCCC(C)N1CC(O)CO/N=C(\Cl)c1nc2ccccc2o1 (configuration not stated) [N-(3-(2,6-dimethylpiperidin-1-yl)-2-hydroxypropoxy)benzo[d]oxazole-2-carbimidoyl chloride]
17.4	CC1CC(C)CN(CC(O)CO/N=C(\Cl)c2nc3ccccc3o2)C1 (configuration not stated) [N-(3-(3,5-dimethylpiperidin-1-yl)-2-hydroxypropoxy)benzo[d]oxazole-2-carbimidoyl chloride]
52.6	OC(CO/N=C(\Cl)c1nc2ccccc2o1)CN1CCCC(F)C1 (configuration not stated) [N-(3-(3-fluoropiperidin-1-yl)-2-hydroxypropoxy)benzo[d]oxazole-2-carbimidoyl chloride]
22.8	CC(C)N(CCCF)CC(O)CO/N=C(\Cl)c1nc2ccccc2o1 (configuration not stated) [N-(3-((3-fluoropropyl)(isopropyl)amino)-2-hydroxypropoxy)benzo[d]oxazole-2-carbimidoyl chloride]
12.4	CC(C)N(CC(O)CO/N=C(\Cl)c1nc2ccccc2o1)CC1CC1 (configuration not stated) [N-(3-((cyclopropylmethyl)(isopropyl)amino)-2-hydroxypropoxy)benzo[d]oxazole-2-carbimidoyl chloride]
20.9	CCCCN(CCCC)CC(O)CO/N=C(\Cl)c1nc2ccccc2o1 (configuration not stated) [N-(3-(dibutylamino)-2-hydroxypropoxy)benzo[d]oxazole-2-carbimidoyl chloride]
27.1	CCN(CC)CC(O)CO/N=C(\Cl)c1nc2ccccc2o1 (configuration not stated) [N-(3-(diethylamino)-2-hydroxypropoxy)benzo[d]oxazole-2-carbimidoyl chloride]
25.5	CC(C)N(CC(O)CO/N=C(\Cl)c1nc2ccccc2o1)C(C)C (configuration not stated) [N-(3-(diisopropylamino)-2-hydroxypropoxy)benzo[d]oxazole-2-carbimidoyl chloride]
23.9	CCCN(CCC)CC(O)CO/N=C(\Cl)c1nc2ccccc2o1 (configuration not stated) [N-(3-(dipropylamino)-2-hydroxypropoxy)benzo[d]oxazole-2-carbimidoyl chloride]
23	CCCN(CC)CC(O)CO/N=C(\Cl)c1nc2ccccc2o1 (configuration not stated) [N-(3-(ethyl(propyl)amino)-2-hydroxypropoxy)benzo[d]oxazole-2-carbimidoyl chloride]
16.6	CC(C)N(CC(O)CO/N=C(\Cl)c1nc2ccccc2o1)C(C)(C)C (configuration not stated) [N-(3-(tert-butyl(isopropyl)amino)-2-hydroxypropoxy)benzo[d]oxazole-2-carbimidoyl chloride]
